# A selection: hits, their analogues and other compounds. The true share with any hit is near 2.1%.
# A3A deaminase: blocks human APOBEC3A ssDNA deamination; inhibition, % at 20 µM; 0.41% of 330,000 active; AID 493011; P31941; recombinant A3A, FAM/TAMRA ssDNA deamination fluorescence;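 active = at least 40% inhibition at 20 µM here, with at most 30% in a related deaminase screen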
# C2C12 statin: protects C2C12 myotubes from simvastatin toxicity; AID 602340; 0.78% of 330,000 active; ATP luminescence, 48 h; scaled: DMSO 0, geranylgeraniol control 100; rescue of ATP level, % at 7.49 µM;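 active = mean ATP rescue above about 67%, or every replicate alone reaching that limit, limit read from the data, passing the limit was not always enough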;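 note: myotubes were challenged with 10 µM simvastatin during compound exposure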
# APOBEC3G inh: blocks human APOBEC3G single-stranded DNA deamination | AID 493012 | inhibition, % at 20 µM | 0.28% of 330,000 active | recombinant A3G, ssDNA deamination FAM/TAMRA fluorescence | Q9HC16;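 active = inhibition of at least 40% at 20 µM, with no more than 30% in the related APOBEC3A deaminase screen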
# Mot1-301 SUMO: blocks SUMOylation pathway, rescuing yeast Mot1-301 growth; growth rescue, % at 18.8 µM; 1% of 320,000 active; S. cerevisiae Mot1-301 growth rescue, ATP luminescence, 38.5C; percent above DMSO median, 100 means doubled; AID 2716;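 active = every valid replicate shows activation above 250% relative to neutral control wells; inactive = the rest, any valid replicate at or below 250%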
# ASAP1 inh: inhibitors of human ASAP1 ArfGAP activity | ASAP1-stimulated ARF1 GTP hydrolysis, GDP FP detection | inhibition, % at 16.5 µM | Q9ULH1 | AID 624377 | 0.19% of 360,000 active; in the data active = inhibition above about 25%
# Target sequence (Q9ULH1 325-724 limits assumed): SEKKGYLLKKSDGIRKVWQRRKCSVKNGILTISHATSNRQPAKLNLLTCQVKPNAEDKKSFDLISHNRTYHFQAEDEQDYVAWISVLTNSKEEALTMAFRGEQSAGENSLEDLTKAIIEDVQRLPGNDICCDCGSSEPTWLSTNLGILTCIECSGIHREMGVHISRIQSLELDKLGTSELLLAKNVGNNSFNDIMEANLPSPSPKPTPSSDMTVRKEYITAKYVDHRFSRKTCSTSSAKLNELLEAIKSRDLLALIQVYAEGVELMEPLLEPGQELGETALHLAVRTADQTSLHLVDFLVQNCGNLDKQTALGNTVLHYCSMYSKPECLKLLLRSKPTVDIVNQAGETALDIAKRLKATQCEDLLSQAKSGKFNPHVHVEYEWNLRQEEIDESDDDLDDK
# ARFGAP1 inhibitor: rat ARFGAP1 inhibition; Q62848; Arfgap1-stimulated ARF1 GTP hydrolysis, GDP FP detection; inhibition, % at 16.5 µM; 0.26% of 360,000 active; AID 651572;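 active = inhibition above a per-plate limit, mean inhibition of low control wells plus 3 SD, cut at about 25% in these data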
# Target sequence (Q62848 1-136 limits assumed): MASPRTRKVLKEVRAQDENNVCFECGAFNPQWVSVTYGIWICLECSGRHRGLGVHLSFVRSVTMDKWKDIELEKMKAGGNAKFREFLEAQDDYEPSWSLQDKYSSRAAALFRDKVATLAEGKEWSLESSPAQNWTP
#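 Repeats: one replicate per compound; assay system: rat Arfgap1 catalytic domain, aa 1-136; times: enzyme reaction 120 min at 25 °C after 20 min preincubation; detection: FP of antibody-bound GDP Alexa 633 tracer, ex 620/em 688 nm; benchmarks: high control wells lacking Arfgap1, low control full reaction with DMSO; reagent: human ARF1(Δ1-17)-GTP substrate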
# Yeast Mot1 SUMO: SUMO pathway inhibitors in yeast Mot1-301 growth. shares compounds with Mot1-301 SUMO. S. cerevisiae Mot1-301 galactose growth, ATP luminescence, 24 h; -100 = growth of slx-deleted rescue strain. growth activity, percent, % at 42 µM. 2,300 tested, under 10 active;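 active = Signal drops as the depositor expects, and the fitted half-maximal dose is no more than ten times the top valid tested dose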;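 note: more negative values mean stronger growth rescue toward the control strain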
# Hits are given with their value; - = inactive; . = no result given; + = active, no number; ! = a repeat was not active.
SMILES,A3A deaminase,C2C12 statin,APOBEC3G inh,Mot1-301 SUMO,ASAP1 inh,ARFGAP1 inhibitor,Yeast Mot1 SUMO
COc1ccc(NC(=O)N(C)C[C@@H]2Oc3c(NS(=O)(=O)c4ccc(F)cc4)cccc3C(=O)N([C@@H](C)CO)C[C@H]2C)cc1,.,-,.,.,.,.,.
Cc1cccc(C(=O)NCC(=O)N2CCN(c3ccc(Cl)cc3)CC2)c1,-,-,-,367.6,-,-,-
CCN1CCN(c2ccc(S(=O)(=O)N3CCCCC3)cc2NC(=O)Cc2ccc(Cl)c(Cl)c2)CC1,-,-,-,-,.,.,.
CN1C(=O)c2cc(NS(C)(=O)=O)ccc2OC[C@@H]2O[C@H](CC(=O)NC3CCCCC3)CC[C@H]21,.,-,.,.,.,.,.
COc1cccc(OC)c1C(=O)Nc1ccc2c(c1)N(S(=O)(=O)c1cccs1)CCC2,-,-,-,490,-,-,-
C[C@H](CO)N1C[C@H](C)[C@H](CN(C)C(=O)C2CCOCC2)Oc2ncc(Br)cc2C1=O,.,-,.,.,.,.,.
CCOc1ccc(-c2c(C(=O)N/N=C/c3ccncc3)nnn2-c2nonc2N)cc1,-,-,-,396,-,-,-
COc1cc(C(=O)OCC(=O)NCc2ccccc2)cc(NC(=O)c2ccco2)c1OC,-,.,-,383.1,-,-,-
CN(C)c1ccc(/C=N\Nc2ccccn2)cc1,-,-,-,457.9,-,-,-
O=C(C[C@@H]1C=C[C@@H](NC(=O)c2ccc3c(c2)OCO3)[C@H](CO)O1)NCc1ccc(Oc2ccccc2)cc1,.,-,.,.,.,.,.
O=C(Nc1ccc2c(c1)OCCO2)C1CCN(C(=O)c2ccc(Br)cc2)CC1,-,-,-,-,-,-,.
COC(=O)C1=C(C)NC(C)=C([N+](=O)[O-])C1c1ccccc1C(F)(F)F (centres undefined),-,-,-,496.7!,-,-,-
COc1cccc(OC)c1OCC(O)CN1CCN(c2ccccc2)CC1 (centres undefined),-,-,-,+,-,-,-
CO[C@@H]1CN(C)C(=O)c2ccc(NS(=O)(=O)c3ccccc3C)cc2OC[C@H](C)N(C)C[C@H]1C,.,-,.,.,.,.,.
Cc1cc(C(F)(F)F)c(C#N)c(=O)[nH]1,-,-,-,+,-,-,-
Cn1c(=NC(=O)COc2ccccc2)sc2cccc(F)c21,-,-,-,-,-,-,.
O=C(NCC1CCCO1)c1nn2c(C(F)(F)F)cc(-c3cc(Br)cs3)nc2c1Br (centres undefined),-,-,-,471.9,-,-,-
O=C(CCCC(=O)n1cnc2ccccc21)n1cnc2ccccc21,-,.,-,-,-,-,.
CCN1CCCC1CN(Cc1cc2ccc(C)cc2[nH]c1=O)C(=S)Nc1ccccc1C(=O)OC (centres undefined),-,.,-,+,-,-,-
Cc1ccc(-n2c(C)cc(-c3csc(N)n3)c2C)cc1,-,.,-,-,-,-,.
CO[C@H]1CN(C)C(=O)c2cc(NS(=O)(=O)c3cn(C)cn3)ccc2OC[C@@H](C)N(Cc2cccc(F)c2)C[C@@H]1C,.,-,.,.,.,.,.
Cc1ccc(N/C=C(\C#N)c2ccc(OCCCF)cc2)cc1,-,.,-,724.1,-,-,-
CC(=O)N(\C=C/C=C/C=C1\Sc2ccccc2C1=O)c1ccccc1,-,-,-,-,-,-,.
O=C(O)CCC(=O)N1N=C(c2c(-c3ccccc3)c3cc(Cl)ccc3[nH]c2=O)CC1c1ccco1 (centres undefined),-,.,-,376.9,-,-,-
CCOc1ccc(CCN2CN(C3CCCCC3)CNC2=S)cc1OCC,-,.,-,431,-,-,-
SMILES,A3A deaminase,C2C12 statin,APOBEC3G inh,Mot1-301 SUMO,ASAP1 inh,ARFGAP1 inhibitor,Yeast Mot1 SUMO
O=C(COC(=O)CSc1ccc([N+](=O)[O-])cc1)NC1CCCCCCC1,-,-,-,461,-,-,-
CO[C@H]1CN(C)C(=O)c2ccc(NC(C)=O)cc2OC[C@H](C)N(C(=O)c2ccncc2)C[C@@H]1C,.,-,.,.,.,.,.
Cc1ccc(-c2nnn(CC(=O)N(CCO)C(C(=O)NC3CCCCC3)c3ccncc3)n2)o1 (centres undefined),-,.,-,-,-,-,.
O=C(CCN1CCc2ccccc2C1)Nc1ccc2c(c1)OCO2,-,-,-,836,-,-,-
CC(C)CC#Cc1cnc2c(c1)C(=O)N([C@H](C)CO)C[C@H](C)[C@H](CN(C)C(=O)c1cccnc1)O2,.,-,.,.,.,.,.
O=C(N/N=C/C(Br)=C/c1ccccc1)c1cccnc1,-,.,-,500.5,-,-,-
CC(=O)Nc1nn(C)c2nc3ccc(C)cc3cc12,-,-,-,479.1,-,-,-
CC1(CCc2ccccc2)NC(=S)N(c2ccccc2)N1 (centres undefined),.,.,.,-,-,-,.
Cc1cc2ncc(C(=O)N=CN(C)C)cn2n1,-,.,-,498.2,-,-,-
CCN1/C(=C/c2ccc3cc(C)ccc3[n+]2CC)Sc2cc(C)ccc21,.,-,.,.,-,-,.
Cc1cc(C)cc(OCC(=O)NC2CCCc3ccccc32)c1 (centres undefined),-,.,-,461.5,-,-,-
COc1cccc(OCc2cc(C(=O)NC3CCOCC3)no2)c1,-,-,-,-,-,-,.
O=C(NC(=S)Nc1ccccc1N1CCCC1)c1ccc([N+](=O)[O-])cc1,-,.,-,407.0,-,-,-
CC(=O)NCc1c(Cl)cccc1-n1cccc1,-,-,-,785.2,-,-,-
C[C@H](CO)N1C[C@H](C)[C@@H](CN(C)C(=O)C2CC2)OCc2ccccc2-c2ccccc2C1=O,.,-,.,.,.,.,.
COc1ccc(CN(CC(=O)NCc2ccco2)C(=O)CCC(=O)Nc2nccs2)cc1,-,-,-,868,-,-,-
COc1ccc(/C=C2\SC(=S)N(CCC(=O)NCCCn3ccnc3)C2=O)cc1,-,-,-,-,-,-,.
Cc1ccc(SCC(=O)OCC(=O)NC2CCCCCCC2)cc1,-,-,-,-,-,-,.
CNC(=O)C[C@H]1CC[C@@H]2[C@H](COc3ccc(NC(=O)c4cc(C)on4)cc3C(=O)N2C)O1,.,-,.,.,.,.,.
CC1(OC(=O)c2cccs2)C(=O)C=C2C=C(c3ccsc3)OC=C2C1=O (centres undefined),-,.,-,-,.,.,.
CC(C)(C)C(=O)NC1(C(F)(F)F)NC(=O)N(c2ccccc2F)C1=O (centres undefined),-,-,-,482.9,-,-,-
O=C(CSc1nnc2ccccn12)NNC(=O)c1ccc(Cl)cc1,-,-,-,598.7,-,-,-
Cc1ccc(C(C(=O)NC2CCCCC2)N(CC2CCCO2)C(=O)CNC(=O)c2cccs2)cc1 (centres undefined),-,-,-,-,-,-,.
Cc1c(OC(C)C(=O)N2C[C@H]3C[C@@H](C2)c2cccc(=O)n2C3)ccc2c3c(c(=O)oc12)CCCC3 (some centres undefined),-,-,-,683.9,-,-,-
